# Screens: PubChem BioAssay, several laboratories
# Only some compounds are listed: those with a hit (about 3.1% of all), similar ones and a draw of the others.
# ATG4B inh = inhibitors of human ATG4B cysteine protease; ATG4B cleavage of LC3-PLA2, NBD-HPC fluorescence, 1 h; inhibition, % at 8.33 µM; 0.51% of 340,000 active; AID 504462; in the data active = inhibition above about 40%
# MBD2 DNA inh = inhibitors of human MBD2 binding to methylated oligonucleotide; inhibition, % at 4.4 µM; Q9UBB5; 0.31% of 370,000 active; TR-FRET; in the data active = inhibition above about 13%
# LEDGF integ inh = blocks HIV-1 LEDGF/p75-dependent DNA integration | 0.64% of 370,000 active | inhibition, % at 3.7 µM | AID 743269 | TR-FRET IN-LEDGF/p75 DNA integration, Eu/Cy5;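 active = inhibition above the screen-wide mean plus 3 SD, cut at about 13% in these data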;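 note: signal is the Cy5 over europium emission ratio at 671 and 618 nm; 0% = plate median of compound wells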
# rCAG RNA binder = r(CAG) repeat RNA binding. TO-PRO-1 dye displacement fluorescence. inhibition, % at 3 µM. 1.3% of 370,000 active. AID 651821;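 active = inhibition above the plate cutoff, the mean of all test compounds on that plate plus 3 SD, cut at about 35% in these data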;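 note: 0% = DMSO alone and 100% = 100 µM mitoxantrone as full dye displacement; higher means more dye released from RNA so lower well fluorescence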
# CSN deneddyl inh = inhibitors of human CSN-mediated cullin deneddylation | Purified CSN, SCF-Nedd8-OG deneddylation, fluorescence polarization | inhibition, % at 12.5 µM | 0.38% of 360,000 active | AID 651999 | Q92905;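 active = pattern-corrected inhibition above about 35%, with an unprinted fluorescence ratio check between 0.5 and 1.5, limit read from the data, passing the limit was not always enough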;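 note: 0% = enzyme with substrate and 100% = substrate without enzyme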
#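 assay system = purified human Csn5 enzyme expressed in HEK293T cells | amount = 0.24 nM enzyme | buffer or medium = Tris/NaCl/DTT buffer, pH 7.5 | reagent = 10 nM SCFSkp2-Nedd8OG | compound = one concentration, 12.5 µM, 0.25% DMSO | times = 90 min reaction at room temperature | signal = FP | read-out basis = % inhibition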
# UHRF1 binding = human UHRF1 methylated DNA binding inhibitors; UHRF1 binding to methylated oligo, TR-FRET; 0.75% of 370,000 active; inhibition, % at 4.4 µM; Q96T88; in the data active = inhibition above about 21%;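 note: UHRF1 SRA domain binding a hemimethylated CpG hairpin DNA probe; 0% = median of test compound wells and 100% = reference inhibitor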
# Target sequence (Q96T88 whole entry, looked up, the tested form may be a part): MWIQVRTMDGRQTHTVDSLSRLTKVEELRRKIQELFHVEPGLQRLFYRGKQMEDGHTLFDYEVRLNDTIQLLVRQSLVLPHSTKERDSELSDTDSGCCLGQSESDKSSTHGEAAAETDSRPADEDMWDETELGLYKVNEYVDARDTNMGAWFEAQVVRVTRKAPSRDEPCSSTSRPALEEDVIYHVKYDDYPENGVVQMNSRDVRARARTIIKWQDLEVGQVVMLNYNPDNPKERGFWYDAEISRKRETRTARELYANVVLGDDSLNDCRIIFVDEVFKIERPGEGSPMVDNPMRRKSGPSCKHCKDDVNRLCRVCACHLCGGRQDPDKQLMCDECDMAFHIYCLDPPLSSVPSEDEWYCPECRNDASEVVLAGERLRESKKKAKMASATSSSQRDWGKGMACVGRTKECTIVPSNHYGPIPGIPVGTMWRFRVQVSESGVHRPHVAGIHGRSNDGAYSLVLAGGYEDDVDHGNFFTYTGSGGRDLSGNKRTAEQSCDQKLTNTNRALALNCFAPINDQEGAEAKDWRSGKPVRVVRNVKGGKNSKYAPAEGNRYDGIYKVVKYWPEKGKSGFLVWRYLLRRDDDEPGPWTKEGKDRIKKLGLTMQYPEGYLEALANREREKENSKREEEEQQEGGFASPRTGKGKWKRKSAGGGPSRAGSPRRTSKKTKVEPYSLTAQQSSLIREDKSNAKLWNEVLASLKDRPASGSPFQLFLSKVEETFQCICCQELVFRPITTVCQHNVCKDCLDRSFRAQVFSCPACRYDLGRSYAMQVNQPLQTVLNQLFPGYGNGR
# * hit, by the source's call; . = no result shown.
SMILES,ATG4B inh,MBD2 DNA inh,LEDGF integ inh,rCAG RNA binder,CSN deneddyl inh,UHRF1 binding
COc1cc(C(=O)Nc2ccc(S(=O)(=O)Nc3onc(C)c3C)cc2)cc(OC)c1OC,-5,2,3,34,4,12
CC1CCN(S(=O)(=O)c2cccc(C(=O)NNC(=O)c3ccco3)c2)CC1,-2,5,1,4,-8,30*
CC(=O)OC12CCCN(C1)/C(=C/c1ccc(Cl)cc1)C2 (stereo unspecified),.,7,2,1,.,1
C=C(C)Cn1c(N(CCO)Cc2ccccc2)nc2c1c(=O)[nH]c(=O)n2C,-3,3,4,-3,-2,84*
CC(C)(C)c1ccc(S(=O)(=O)NNC(=O)C2CCN(Cc3cccc(F)c3)CC2)cc1,-7,-3,-1,-3,-12,24*
S=C(NCc1ccco1)Nc1cc(-c2ccccc2)[nH]n1,-1,6,10,6,1,29*
CC1=C(C(=O)N(C)C)CC(CC(=O)NCCc2ccccn2)C(=O)N1CCCN1CCCC1=O (stereo unspecified),.,3,-7,1,0,25*
CCCNC(=O)N(C)C[C@@H]1Oc2cc(C#C[C@H](C)O)ccc2S(=O)(=O)N([C@H](C)CO)C[C@H]1C,.,1,2,4,1,2
O=C(CCCNC(=O)c1ccc(Cl)cc1)Nc1ccc(Br)cc1,-6,0,3,3,1,-1
Cc1ccc(/C=C2/SC(=S)N(C3CCCCC3)C2=O)o1,5,-3,3,55*,29,-2
CCN(CC)c1nc2ccccc2nc1C(C#N)C(=O)NCCCOC (stereo unspecified),-2,-2,1,-4,-4,-4
C#CCOCCOCCOCCNc1nc(N2CCN(C(=O)CCCCCCCCCCNC(=O)[C@H]([C@@H](C)CC)n3cc(CCCCN=C(N)N)nn3)CC2)nc(N2CCN(C(=O)CCCCCCCCCCNC(=O)[C@H](CO)n3cc(CCCCCN)nn3)CC2)n1,54*,.,.,.,106*,.
COc1cc(/C=C/c2nc3ccccc3c(=O)[nH]2)cc(Br)c1O,-6,4,-4,3,38*,2
O=C1CCC[C@H]2Cc3nc4cccc(Cl)c4cc3C[C@]23CCCN13,.,2,0,.,.,-1
C/C(=N\NC(=O)c1ccc(OC2OCCOC2Oc2ccc(C(=O)N/N=C(\C)c3ccncc3)cc2)cc1)c1ccncc1 (stereo unspecified),8,0,-1,8,99*,3
CN(Cc1cccc(F)c1)C(=O)C1CC(=O)N(c2ccc3c(c2)OCCO3)C1 (stereo unspecified),5,5,-4,-1,-4,60*
O=C(NCc1ccc(OC(F)(F)F)cc1)c1cccc2c1C(=O)c1ccc(N3CCCC3)cc1S2(=O)=O,2,3,3,-2,85*,1
O=C(CSc1ccc2ccccc2n1)Nc1nsc(-c2ccc(Cl)cc2)n1,4,-1,1,0,54*,1
CCOC(=O)C1CCN(c2c(C(=O)c3ccccc3)cnc3ccc(CC)cc23)CC1,3,7,2,3,3,1
CC(=NCCc1ccccc1)C1=C(O)CCC1=O,9,3,-1,-3,1,45*
O=C(NCc1ccco1)c1cccc2c1C(=O)c1ccc(/C=C/c3ccccc3)cc1S2(=O)=O,5,-5,6,39*,55*,0
O=C(NNS(=O)(=O)c1ccc(Cl)cc1)c1ccc(S(=O)(=O)N2CCCCC2)cc1,7,3,4,9,-7,4
CC(=O)Nc1cc(Cl)c(N=Cc2ccc(O)cc2O)cc1Cl,17,-8,24*,31,4,1
CCOc1ccc(N2CC(C(=O)Nc3ccc(S(=O)(=O)Nc4ncccn4)cc3)CC2=O)cc1 (stereo unspecified),1,2,1,9,-1,-1
COc1ccc(Cn2c(SCC(=O)NCc3ccco3)nc3ccsc3c2=O)cc1,-12,-4,21*,3,6,5
SMILES,ATG4B inh,MBD2 DNA inh,LEDGF integ inh,rCAG RNA binder,CSN deneddyl inh,UHRF1 binding
O=C(NCc1ccc(Cl)cc1)C1CCCN(c2ncccn2)C1 (stereo unspecified),.,-2,-1,-1,.,4
Cc1c(NC(=O)C2CCCN(S(=O)(=O)c3ccccc3[N+](=O)[O-])C2)c(=O)n(-c2ccccc2)n1C (stereo unspecified),.,-1,2,1,.,2
CC(=O)OCC1=C(C(=O)O)N2C(=O)[C@@H](NC(=O)Cc3ccccc3)[C@H]2SC1,5,-5,0,8,5,-4
COc1cc(/C=C2\SC(=Nc3ccc(O)cc3)NC2=O)cc(OC)c1OC,-2,-3,-3,0,.,-1
CCOc1ccccc1NC(=O)COC(=O)C1CC1,9,11,2,0,1,23*
CC(=O)[C@@]1(O)Cc2c(O)c3c(c(O)c2[C@H](O[C@H]2C[C@H](N)[C@H](O)[C@H](C)O2)C1)C(=O)c1ccccc1C3=O,.,106*,0,-17,-76,95*
COC(=O)C[C@@H]1CC[C@H]2[C@@H](COc3ccc(NC(=O)Nc4ccccc4Cl)cc3C(=O)N2C)O1,.,1,-4,3,.,0
O=C(Nc1c(C(=O)Nc2ccccc2)cnn1-c1ccccc1)c1ccco1,-3,4,0,4,1,-2
COC(=O)c1cc(Br)c(=O)n(-c2nccs2)c1,9,3,-1,6,-1,-2
CC(=O)c1c[nH]c(C(=O)NCC2CCCO2)c1 (stereo unspecified),-4,-2,0,-1,-5,0
COc1ccccc1N1CCN(C(=O)NCc2cccc(C(F)(F)F)c2)CC1,44*,2,4,-8,-2,2
C#CCOCCOCCOCCNc1nc(N2CCN(C(=O)CCCCCCCCCCNC(=O)Cn3cc(C[C@@H](C)O)nn3)CC2)nc(N2CCN(C(=O)CCCCCCCCCCNC(=O)[C@H](CCCN=C(N)N)n3cc(C[C@@H](C)CC)nn3)CC2)n1,31,.,.,.,44*,.
O=C(O)c1ccc2c(c1)C1C=CCC1C(c1ccncc1)N2 (stereo unspecified),-1,-1,2,-1,6,3
CN(C)CCC(c1ccccc1)c1ccccn1 (stereo unspecified),-3,-3,-3,1,-2,2
O=C(c1cn2ccccc2n1)N1CCCC(Nc2ccc(F)c(F)c2)C1 (stereo unspecified),-3,1,-5,8,-3,23*
COc1ccc2ccccc2c1C=NNC(=O)c1cc(-c2ccc(C)cc2)n[nH]1,.,-1,-1,18,.,-3
CCOC(=O)C1CCCN(c2c(C(=O)c3ccccc3)cnc3ccccc23)C1 (stereo unspecified),-3,4,2,-11,3,38*
